Data as given in ChEMBL document CHEMBL1156154, “Heterocyclic fused pyridone carboxylic acid M(1) positive allosteric modulators” (Bioorg Med Chem Lett, 2010).
The source made the active and inactive calls. No cut-off for these calls is given here.

Assays:
[1] = Plasma protein binding in rat serum by equilibrium dialysis method
Mus musculus = species: Mus musculus; assay: Effect on behavioral activity in mouse contextual fear conditioning model assessed as episodic memory; type: functional, organism-based
[2] = molecular target: T1, Muscarinic acetylcholine receptor M1 (Homo sapiens) (UniProt P11229); assay: Positive allosteric modulator activity at human muscarinic M1 receptor expressed in CHO cells assessed as effect on acetylcholine-induced intracellular calcium mobilization by FLIPR assay; type: functional, cell-based
T1 sequence (whole entry): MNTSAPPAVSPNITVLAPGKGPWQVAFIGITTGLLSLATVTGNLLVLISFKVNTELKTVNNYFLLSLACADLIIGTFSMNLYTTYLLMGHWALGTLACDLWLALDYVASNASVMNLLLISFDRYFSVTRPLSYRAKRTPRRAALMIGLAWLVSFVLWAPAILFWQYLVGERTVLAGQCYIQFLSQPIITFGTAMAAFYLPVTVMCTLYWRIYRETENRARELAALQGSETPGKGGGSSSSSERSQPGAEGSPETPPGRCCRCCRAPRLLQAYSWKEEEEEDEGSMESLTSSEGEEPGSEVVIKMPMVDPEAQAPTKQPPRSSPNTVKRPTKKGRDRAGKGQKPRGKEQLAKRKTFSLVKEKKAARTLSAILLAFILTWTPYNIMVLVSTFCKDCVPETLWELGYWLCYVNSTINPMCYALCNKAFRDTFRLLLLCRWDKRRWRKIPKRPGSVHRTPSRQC
In short: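 CHO cells expressing human M1 were run with an EC20 concentration of acetylcholine. Calcium mobilization was read on a FLIPR384. Potency is reported as the inflection point. Percent max is the compound plus EC20 ACh response relative to the maximal acetylcholine effect.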

[3] = Bioavailability in rat at 10 mg/kg, po and 2 mg/kg, iv; type: ADME, organism-based; conditions: in vivo
In short: (§1)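 Rat pharmacokinetics, oral dosing at 10 mpk and intravenous dosing at 2 mpk. Bioavailability, half-life and clearance derived from these profiles.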

[4] = molecular target: T2, Muscarinic acetylcholine receptor M2 (Homo sapiens) (UniProt P08172); assay: Positive allosteric modulator activity at human muscarinic acetylcholine M2 receptor expressed in CHO cells assessed as effect on acetylcholine-induced intracellular calcium mobilization by FLIPR assay; type: functional, cell-based
T2 sequence (whole entry): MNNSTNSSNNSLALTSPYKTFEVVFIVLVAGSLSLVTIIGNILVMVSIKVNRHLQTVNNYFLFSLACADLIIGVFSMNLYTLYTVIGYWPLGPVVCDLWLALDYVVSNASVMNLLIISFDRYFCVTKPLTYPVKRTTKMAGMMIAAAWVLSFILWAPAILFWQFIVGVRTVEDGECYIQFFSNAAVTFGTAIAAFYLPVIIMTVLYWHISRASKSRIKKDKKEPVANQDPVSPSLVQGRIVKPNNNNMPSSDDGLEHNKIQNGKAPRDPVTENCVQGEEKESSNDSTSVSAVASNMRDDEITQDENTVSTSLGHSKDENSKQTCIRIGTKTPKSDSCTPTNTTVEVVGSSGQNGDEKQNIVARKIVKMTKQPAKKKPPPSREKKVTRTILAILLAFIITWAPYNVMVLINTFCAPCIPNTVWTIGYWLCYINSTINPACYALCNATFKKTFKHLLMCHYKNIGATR

[5] = Ratio of drug level in CSF to fraction unbound in plasma in P-glycoprotein deficient mouse; type: ADME; conditions: in vivo
In short: (§2)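 CF-1 wild-type and P-gp knockout mice were dosed, and plasma and CSF were taken 30 min later. The CSF to unbound plasma ratio was then calculated.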

Cerebrospinal fluid = assay: Drug level in Sprague-Dawley rat CSF at 10 mg/kg, po; type: ADME, organism-based; set-up: dose 10 mg/kg, route oral; conditions: in vivo, read-out: Drug uptake
[6] = Ratio of drug level in brain to plasma in Sprague-Dawley rat at 10 mg/kg, po; type: ADME, organism-based; set-up: dose 10 mg/kg, route oral
[7] = Half life in rat at 10 mg/kg, po and 2 mg/kg, iv; type: ADME, organism-based; conditions: in vivo; in short: as §1
[8] = molecular target: Muscarinic acetylcholine receptor M3 (Homo sapiens) (UniProt P20309); assay: Positive allosteric modulator activity at human muscarinic M3 receptor expressed in CHO cells assessed as effect on acetylcholine-induced intracellular calcium mobilization by FLIPR assay; type: functional, cell-based
Chain of Muscarinic acetylcholine receptor M3 (Homo sapiens) (P20309 whole entry, looked up): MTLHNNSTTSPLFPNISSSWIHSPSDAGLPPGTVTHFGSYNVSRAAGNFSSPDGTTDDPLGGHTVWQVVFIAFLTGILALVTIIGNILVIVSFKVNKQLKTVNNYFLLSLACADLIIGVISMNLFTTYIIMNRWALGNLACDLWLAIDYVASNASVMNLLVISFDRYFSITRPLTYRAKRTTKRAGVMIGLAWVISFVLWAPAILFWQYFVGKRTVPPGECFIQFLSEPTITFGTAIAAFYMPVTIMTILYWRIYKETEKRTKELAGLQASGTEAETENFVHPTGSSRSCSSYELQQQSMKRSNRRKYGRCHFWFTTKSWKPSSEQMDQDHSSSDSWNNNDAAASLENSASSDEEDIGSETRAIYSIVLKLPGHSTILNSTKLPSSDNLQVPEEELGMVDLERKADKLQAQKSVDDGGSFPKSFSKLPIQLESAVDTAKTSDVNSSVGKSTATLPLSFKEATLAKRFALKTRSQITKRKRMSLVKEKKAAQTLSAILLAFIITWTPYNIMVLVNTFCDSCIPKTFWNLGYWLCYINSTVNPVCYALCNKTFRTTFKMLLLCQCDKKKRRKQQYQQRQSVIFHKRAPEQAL

[9] = molecular target: T3, Muscarinic acetylcholine receptor M4 (Homo sapiens) (UniProt P08173); assay: Positive allosteric modulator activity at human muscarinic M4 receptor expressed in CHO cells assessed as effect on acetylcholine-induced intracellular calcium mobilization by FLIPR assay; type: functional, cell-based
T3 sequence (whole entry): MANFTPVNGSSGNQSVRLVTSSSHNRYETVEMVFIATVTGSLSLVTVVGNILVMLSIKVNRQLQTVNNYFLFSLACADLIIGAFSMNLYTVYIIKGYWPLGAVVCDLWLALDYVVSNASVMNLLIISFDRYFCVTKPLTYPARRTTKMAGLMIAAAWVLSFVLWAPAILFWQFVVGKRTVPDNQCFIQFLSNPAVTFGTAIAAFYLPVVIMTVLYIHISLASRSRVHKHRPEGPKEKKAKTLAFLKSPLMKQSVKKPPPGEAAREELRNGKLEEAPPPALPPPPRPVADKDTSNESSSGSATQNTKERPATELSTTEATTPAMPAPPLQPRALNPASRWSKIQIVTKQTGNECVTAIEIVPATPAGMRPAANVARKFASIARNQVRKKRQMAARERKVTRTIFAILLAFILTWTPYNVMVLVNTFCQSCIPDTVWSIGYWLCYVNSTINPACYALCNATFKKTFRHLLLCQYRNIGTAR

Brain = assay: Drug level in Sprague-Dawley rat brain at 10 mg/kg, po; type: ADME, organism-based; set-up: dose 10 mg/kg, route oral; conditions: in vivo, read-out: Drug uptake
[10] = Plasma protein binding in human serum by equilibrium dialysis method
[11] = Ratio of drug level in CSF to fraction unbound in plasma in CF-1 mouse; type: ADME; conditions: in vivo; in short: as §2
[12] = Ratio of drug level in CSF to fraction unbound in plasma in rat; type: ADME; conditions: in vivo
In short: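 Sprague–Dawley rats dosed orally at 10 mg/kg in 0.5% methocel. CSF level divided by unbound plasma level. Unbound fraction comes from rat plasma protein binding by equilibrium dialysis.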

[13] = Clearance in rat at 10 mg/kg, po and 2 mg/kg, iv; type: ADME, organism-based; conditions: in vivo; in short: as §1
Rattus norvegicus = assay: Plasma concentration in Sprague-Dawley rat at 10 mg/kg, po; type: ADME, organism-based; set-up: dose 10 mg/kg, route oral; conditions: in vivo

| SMILES | fraction unbound [1] | Activity (Mus musculus) | IP [2] [µM] | bioavailability [3] [%] | Activity [4] | Ratio [5] | concentration (Cerebrospinal fluid) [nM] | Kp [6] | half-life [7] [h] | Activity [8] | Activity [9] | concentration (Brain) [nM] | fraction unbound [10] | Ratio [11] | Ratio [12] | clearance [13] [mL/min/kg] | concentration (Rattus norvegicus) [nM] |
| --- | --- | --- | --- | --- | --- | --- | --- | --- | --- | --- | --- | --- | --- | --- | --- | --- | --- |
| O=C(O)c1cn(Cc2ccc(-n3cccn3)cc2)c2ccsc2c1=O | 0.132 | inactive | 0.52 | 33 | inactive | 0.16 | 123 | 0.07 | 3.7 | inactive | inactive | 316 | 0.14 | 0.05 | 0.21 | 6.8 | 4240 |
| Cc1ccn(-c2ccc(Cn3cc(C(=O)O)c(=O)c4ccncc43)cc2)n1 | 0.011 |  | 0.25 |  | inactive |  | 24 | 0.15 |  | inactive | inactive | 1200 | 0.125 |  | 0.03 |  | 78500 |
| Cn1cc(-c2ccc(Cn3cc(C(=O)O)c(=O)c4sccc43)nc2)cn1 | 0.094 |  | 0.34 |  | inactive |  | 42 | 0.02 |  | inactive | inactive | 159 | 0.279 |  | 0.05 |  | 9420 |
